Activity calls are given as the source filed them. No cut-off for these calls is given here.
Key:
[1] = Cytotoxicity against human Bel7402 cells assessed as growth inhibition at 1 uM after 72 hrs by MTT assay; format: functional; details: Bel-7402, 72 h, read-out: GI
Method in brief: (§1)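 Bel-7402 cells exposed to compound for 72 h, then MTT read-out of percent growth inhibition at the single stated concentration. Values are the mean of three independent experiments.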

[2] = Cytotoxicity against human Bel7402 cells assessed as growth inhibition at 100 uM after 72 hrs by MTT assay; format: functional; details: Bel-7402, 72 h, read-out: GI; method in brief: as §1
[3] = Cytotoxicity against human Bel7402 cells assessed as growth inhibition at 10 uM after 72 hrs by MTT assay; format: functional; details: Bel-7402, 72 h, read-out: GI; method in brief: as §1
HepG2 [4] = assay: Drug uptake in human HepG2 cells at 20 uM after 1 hr by inverted confocal microscopy; format: ADME, cell-based; details: hepg2, 1 h
Method in brief: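 HepG2 cells incubated with probe for 1 h, then intracellular fluorescence imaged by fluorescence microscopy.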

HeLa = assay: Cytotoxicity against human HeLa cells assessed as inhibition of cell proliferation after 72 hrs by MTT assay; format: functional, cell-based
Method in brief: (§2)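 Log-phase cells seeded at 5 × 10^4 cells/mL and exposed to compound for 72 h at 37 °C, 5% CO2. MTT (5 mg/mL) added for a further 4 h, formazan dissolved in DMSO, OD read at 490 nm. Negative reference 0.1% DMSO, positive reference paclitaxel. IC50 given as mean ± SD, n = 3.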

HepG2 [5] = assay: Cytotoxicity against human HepG2 cells assessed as inhibition of cell proliferation after 72 hrs by MTT assay; format: functional, cell-based; details: HepG2, 72 h; method in brief: as §2
A549 [6] = assay: Cytotoxicity against human A549 cells assessed as inhibition of cell proliferation after 72 hrs by MTT assay; format: functional, cell-based; details: A549, 72 h; method in brief: as §2
A549 [7] = assay: Dissipation of mitochondrial membrane potential in human A549 cells at 20 uM after 1 to 48 hrs by […]; format: functional, cell-based
[8] = Antiproliferative activity against human NCI-H929 cells assessed as reduction in cell viability after 24 to 72 hrs by MTT assay; format: functional, cell-based
[9] = Drug uptake in human A549 cell cytoplasm at 1 uM after 12 hrs by inverted confocal microscopy; format: ADME, cell-based; details: a549, 12 h
Method in brief: (§3)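 Live A549 or HepG2 cells were given 1 μM probe for 12 h and washed with media. Confocal imaging used ex 405/em 460 nm at 40× on an inverted microscope. Each experiment was repeated three times.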

HepG2 [10] = assay: Drug uptake in human HepG2 cells at 1 uM after 12 hrs by inverted confocal microscopy; format: ADME, cell-based; details: hepg2, 12 h; method in brief: as §3
HepG2 [11] = assay: Drug uptake in human HepG2 cells at 5 uM after 1 hr by inverted confocal microscopy; format: ADME, cell-based; details: hepg2, 1 h
Method in brief: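 HepG2 cells were incubated with probe at 5 μM for 1 h and then examined by fluorescence microscopy for intracellular staining.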

K562 = assay: Antiproliferative activity against human K562 cells; format: functional, cell-based

Structure (SMILES) | inhibition of growth at 1 µM [1] [%] | inhibition of growth at 100 µM [2] [%] | inhibition of growth at 10 µM [3] [%] | IC50 (HeLa) [µM] | IC50 (HepG2 [5]) [µM] | IC50 (A549 [6]) [µM] | further results
C=C1C(=O)[C@]23[C@H](OC(=O)CCCCCCC)[C@H]1CC[C@H]2[C@@]12CO[C@@]3(O)[C@@H](O)[C@@H]1C(C)(C)CC[C@@H]2O | 57.5 | 94.7 | 92.7 | – | – | – | –
CCN(CC)c1ccc2cc(C(=O)OCCCCOC(=O)CCCC(=O)O[C@@H]3[C@H]4CC[C@H]5[C@@]67CO[C@@](O)([C@@H](O)[C@@H]6C(C)(C)CC[C@@H]7O)[C@@]35C(=O)[C@@H]4C)c(=O)oc2c1 | 1.8 | 37.2 | 3.7 | 79.6 | 144 | 78 | Drug uptake (HepG2 [4]): Not Active; Activity (A549 [7]): inactive
C=C1C(=O)[C@]23[C@H](O)[C@H]1CC[C@H]2[C@]12CCCC(C)(C)[C@H]1[C@H](O)[C@@]3(O)OC2 | – | – | – | – | – | – | IC50 [8]: 0.85 µM
C=C1C(=O)[C@]23[C@H](OC(=O)CCCC(=O)OCCCOC(=O)c4cc5ccc(N(CC)CC)cc5oc4=O)[C@H]1CC[C@H]2[C@@]12CO[C@@]3(O)[C@@H](O)[C@@H]1C(C)(C)CC[C@@H]2O | 2.7 | 94.6 | 89.9 | – | – | – | –
C=C1C(=O)[C@]23[C@H](OC(=O)CCC(=O)OCCOC(=O)Cc4cc(=O)oc5cc(N(C)C)ccc45)[C@H]1CC[C@H]2[C@@]12CO[C@@]3(O)[C@@H](O)[C@@H]1C(C)(C)CC[C@@H]2O | 1.1 | 93.3 | 46.4 | 4.6 | 8.8 | 11.2 | Drug uptake [9]: Active; Drug uptake (HepG2 [10]): Active; Drug uptake (HepG2 [11]): Active
C=C1C(=O)[C@]23C[C@H]1CC[C@H]2[C@]1(COC3=O)[C@@H](OC(C)=O)CCC(C)(C)[C@H]1CO | – | – | – | – | – | – | IC50 (K562): 3.56 µM
C[C@H]1C(=O)[C@]23[C@H](O)[C@H]1CC[C@H]2[C@@]12CO[C@@]3(O)[C@@H](O)[C@@H]1C(C)(C)CC[C@@H]2O | 2.1 | 57.2 | 4.2 | 52.7 | 70.6 | 67 | –
